The entries come from a sample that favours hits as a whole.
B2AR ag: human beta-2 adrenergic receptor agonism by FAP | Am2.2-beta2AR cells, FAP receptor internalization, flow cytometry | response, % (concentration not given with the values) | 0.43% of 340,000 active | AID 504454;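 active = response above a set limit, near 3 SD of response in nonfluorescent compounds, cut at about 42% in these data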
VLA-4 inh: inhibition in a human VLA-4 binding assay; VLA-4 expressing cells, ligand binding flow cytometry; 0.2% of 330,000 active; inhibition, % (about 7 µM as worked out from the volumes in the protocol); AID 2557; in the data active = inhibition above about 50%
Target sequence (P13612 whole entry, looked up): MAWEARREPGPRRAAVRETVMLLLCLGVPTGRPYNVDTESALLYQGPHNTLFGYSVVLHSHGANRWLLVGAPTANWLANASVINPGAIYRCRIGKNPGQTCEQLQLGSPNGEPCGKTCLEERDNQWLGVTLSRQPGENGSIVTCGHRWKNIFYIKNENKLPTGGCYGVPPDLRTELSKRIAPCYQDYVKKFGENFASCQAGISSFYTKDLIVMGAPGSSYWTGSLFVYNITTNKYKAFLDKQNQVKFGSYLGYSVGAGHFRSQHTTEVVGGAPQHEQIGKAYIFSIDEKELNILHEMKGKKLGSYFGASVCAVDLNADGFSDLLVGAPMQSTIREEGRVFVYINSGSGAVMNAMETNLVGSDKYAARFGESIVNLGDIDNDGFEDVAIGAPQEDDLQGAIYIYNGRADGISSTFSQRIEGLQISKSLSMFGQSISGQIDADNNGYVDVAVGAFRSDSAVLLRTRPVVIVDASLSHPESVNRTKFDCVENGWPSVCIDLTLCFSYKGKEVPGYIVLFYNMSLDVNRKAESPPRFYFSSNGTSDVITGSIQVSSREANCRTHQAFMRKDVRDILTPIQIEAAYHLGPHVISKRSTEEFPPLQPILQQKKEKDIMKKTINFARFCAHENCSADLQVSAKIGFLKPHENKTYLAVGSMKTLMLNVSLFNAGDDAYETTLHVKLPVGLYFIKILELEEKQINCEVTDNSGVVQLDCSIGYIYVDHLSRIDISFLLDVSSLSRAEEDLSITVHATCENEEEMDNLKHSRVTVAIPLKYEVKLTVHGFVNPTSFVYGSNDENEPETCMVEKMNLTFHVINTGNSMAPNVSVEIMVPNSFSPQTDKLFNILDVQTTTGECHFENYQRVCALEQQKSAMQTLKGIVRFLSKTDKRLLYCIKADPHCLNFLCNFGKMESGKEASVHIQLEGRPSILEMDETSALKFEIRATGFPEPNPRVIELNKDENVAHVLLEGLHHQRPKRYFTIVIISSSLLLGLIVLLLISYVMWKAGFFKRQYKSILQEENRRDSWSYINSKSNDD
XBP1 UPR activ: adaptive UPR (XBP1) activation; CHO-XBP1 luciferase reporter, IRE1-XBP1 UPR activation, luminescence; percent of tunicamycin response, DMSO as zero; activation, % at 20 µM; 0.33% of 330,000 active; AID 463104;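 active = versus positive control, 20 µM dose yields 30% or more activation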;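 also: 100% = tunicamycin at 10 µg/mL and 0% = DMSO only wells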
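Material: CHO cell line with stable XBP1 luciferase reporter; schedule: 16-18 h cell attachment at 37 °C, then 6 h compound exposure; signal: glow luminescence from Steady-Glo reagent; medium: serum-containing F12 medium, 10% FBS; benchmarks: tunicamycin 10 µg/mL and vehicle-only wells; read-out: percent activation relative to tunicamycin reference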
CHOP inh: blocks CHOP induction under ER stress | inhibition, % at 10 µM | AID 2732 | CHO-K1 CHOP-promoter luciferase, tunicamycin-induced, 15-18 h | 3.8% of 220,000 active;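 active = compounds that reduced the stress-induced luciferase reporter signal by more than about 70% of percent inhibition, limit read from the data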;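 also: 0% = tunicamycin plus vehicle and 100% = wells without tunicamycin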
UPR CHOP act: apoptotic UPR (CHOP) activation. CHO-CHOP luciferase reporter, luminescence; percent of tunicamycin response over DMSO baseline. activation, % at 10 µM. 0.34% of 330,000 active. AID 449763;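 active = at 10 µM dose, activation of 40% or more, normalized to positive control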;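 also: 100% = tunicamycin at 10 µg/mL and 0% = DMSO alone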
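Dosing – one dose, 10 µM in 0.5% DMSO · System – CHO-CHOP cells, stable luciferase reporter of PERK-eIF2a-CHOP signalling · Input – 500 cells/well · Control set – tunicamycin 10 µg/mL final as positive, DMSO-only wells as negative · Timing – 6 h compound treatment, 37 °C · Measure – % activation vs tunicamycin · Technique – luminescence read with Steady-Glo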
CHOP inh conf: confirmation of CHOP induction inhibitors; AID 504437; shares compounds with CHOP inh; CHO-CHOP promoter luciferase reporter, tunicamycin-induced, luminescence; inhibition, % at 10 µM; 45% of 2,100 active;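 active = mean of three repeat readings of reporter signal inhibition above a set limit, cut at about 70% in these data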;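 also: 0% = tunicamycin plus vehicle and 100% = wells lacking tunicamycin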
The depositor's hits bear a star.

Screening COc1ccccc1NS(=O)(=O)c1cc([N+](=O)[O-])ccc1N/N=C/c1c[nH]c2ccccc12 returned B2AR ag -249, VLA-4 inh inactive, XBP1 UPR activ 7, CHOP inh 98*, UPR CHOP act -1 and CHOP inh conf 52.
`Cc1cc2cc(C=C(C#N)C#N)c(Cl)nc2cc1C` gave B2AR ag 7, VLA-4 inh 22, XBP1 UPR activ -2, CHOP inh 97*, UPR CHOP act 10 and CHOP inh conf 2.
Cc1nc(-c2cccc(NS(=O)(=O)c3ccccc3)c2)cs1 was read as B2AR ag 25, VLA-4 inh 3, XBP1 UPR activ 1, CHOP inh 10 and UPR CHOP act 1.
For CC(C)(C)c1ccc(S(=O)(=O)NCC(=O)Nc2sc3c(c2C(N)=O)CCCC3)cc1 the results were B2AR ag 0, VLA-4 inh 11, XBP1 UPR activ -1, CHOP inh 107*, UPR CHOP act 2 and CHOP inh conf 92*.
`CCOC(=O)c1c2ccc(OCC(=O)N/N=C/c3ccc(Cl)cc3)cc2n2ccccc12` gave CHOP inh 104* and CHOP inh conf 0.
Screening O=C(O)c1cc(N2CCCCC2)ccn1 returned B2AR ag -9.
`FC(F)(F)c1cc(-c2cccs2)nc(N2CCOCC2)n1` gave B2AR ag 0, VLA-4 inh 7, XBP1 UPR activ 0, CHOP inh 100*, UPR CHOP act 1 and CHOP inh conf 26.
`COc1cc(C)c(NC(=O)COc2cccc3c2OC(C)(C)C3)cc1OC` gave B2AR ag 8, VLA-4 inh 32, XBP1 UPR activ -4 and UPR CHOP act 1.
Screening N#CC1=C(N)C2=CCCC[C@H]2[C@H](c2ccc(Br)cc2)C1(C#N)C#N returned B2AR ag 17, VLA-4 inh -2, CHOP inh 99* and CHOP inh conf 24.
For O=C1CC(c2ccccc2Br)c2cc3c(cc2N1)CCC3 (stereo not drawn) the results were VLA-4 inh 2, XBP1 UPR activ -1, CHOP inh 101*, UPR CHOP act -1 and CHOP inh conf 41.
Screening O=C(N/N=C/c1ccncc1)c1cc2c(ccc3ccccc32)o1 returned B2AR ag -13, VLA-4 inh 1, XBP1 UPR activ -3, CHOP inh 109*, UPR CHOP act -1 and CHOP inh conf -56.
`O=C(Cc1csc(Nc2nc(=S)[nH]c3ccccc23)n1)N1CCN(c2cccc(C(F)(F)F)c2)CC1` gave B2AR ag 2, VLA-4 inh 5, XBP1 UPR activ 4, CHOP inh 107*, UPR CHOP act 2 and CHOP inh conf 66.
For COc1ccccc1NC(=O)c1c(Nc2ccccc2F)sc(C(=O)Nc2cccc(Cl)c2)c1N the results were B2AR ag 5, VLA-4 inh 3, XBP1 UPR activ 3, CHOP inh 108*, UPR CHOP act 5 and CHOP inh conf 63.
`CCn1c(=S)sc2c(=O)n(CC(=O)Nc3cccc(Cl)c3)c(C)nc21` gave B2AR ag -5, VLA-4 inh 1, XBP1 UPR activ -1 and UPR CHOP act -1.
`Cc1sc(NC(=O)c2ccccc2)c(C(c2ccc(Cl)cc2)N2CCN(CCO)CC2)c1C` (stereo not drawn) gave B2AR ag 6, VLA-4 inh 2, XBP1 UPR activ 2, CHOP inh 104*, UPR CHOP act 0 and CHOP inh conf 2.
CCc1ccc(OCCNC(=O)c2ccccc2SCc2ccccc2)cc1 was read as B2AR ag 18, VLA-4 inh -5, XBP1 UPR activ 1, CHOP inh 99*, UPR CHOP act -2 and CHOP inh conf 91*.
For CC(=C\c1ccccc1)/C=C1/SC(=S)N(CCC(=O)Nc2ccccn2)C1=O the results were VLA-4 inh -8, XBP1 UPR activ -3, CHOP inh 9 and UPR CHOP act 0.
For CCOC(=O)c1ccc(NC(=S)Nc2ccc(Br)cc2N)cc1 the results were B2AR ag 0, VLA-4 inh -4, XBP1 UPR activ 3 and UPR CHOP act 2.
Screening Cc1csc2nc(O)c(C(=O)NC3CCCCC3C)c(=O)n12 (stereo not drawn) returned B2AR ag 4, VLA-4 inh -3, XBP1 UPR activ 1 and UPR CHOP act 1.
`Cc1cccc(N=Nc2c(N)n[nH]c2-c2ccc(Cl)cc2)c1` gave B2AR ag 3, VLA-4 inh -5, XBP1 UPR activ 2, CHOP inh 109*, UPR CHOP act 0 and CHOP inh conf 108*.
O=C(O)c1cccc(COc2ccccc2Cl)c1 was read as B2AR ag -2, VLA-4 inh -9, XBP1 UPR activ -7, CHOP inh 104*, UPR CHOP act -10 and CHOP inh conf 132*.
`Cc1nnc(SCC(=O)Nc2cc(C(N)=O)cc(C(N)=O)c2)n1-c1ccccc1` gave B2AR ag 4, VLA-4 inh 10, XBP1 UPR activ 0 and UPR CHOP act -1.
Screening Cc1[nH]c2ccccc2c1/C=N/NC(=O)c1ccc(N)cc1 returned B2AR ag -13, VLA-4 inh 3, XBP1 UPR activ 1 and UPR CHOP act 1.
For CCCOC(=O)c1ccc(Oc2cn[nH]c2-c2ccc(OCC)cc2O)cc1 the results were B2AR ag 0, VLA-4 inh 3, XBP1 UPR activ -2, CHOP inh 107*, UPR CHOP act 2 and CHOP inh conf 124*.
For Cc1nn(C)c(C)c1NC(=S)Nc1ccc(S(=O)(=O)Nc2ncccn2)cc1 the results were B2AR ag 0, VLA-4 inh 1, XBP1 UPR activ -2 and UPR CHOP act 2.
COc1ccc(Nc2oc(-c3ccc(OC)cc3)nc2C#N)cc1 was read as B2AR ag -8, VLA-4 inh -2, XBP1 UPR activ 9, CHOP inh -12 and UPR CHOP act 9.
Screening CN(C(=O)Cn1nnc2ccccc2c1=O)C1CCCCC1 returned B2AR ag 0, VLA-4 inh 11, XBP1 UPR activ 5 and UPR CHOP act 1.
